LYP inh 2: PTPN22 phosphatase inhibitors, primary screen, biochemical, DiFMUP fluorescence, 2 µM. recombinant LYP catalytic domain. AID 640, 2007. inhibition, % at 2 µM. 96,000 compounds, 0.21% hits;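 active = inhibition at 2 µM at or above a set limit, the screen mean plus 3 SD, cut at about 24% in these data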
LYP act: LYP phosphatase activators, primary screen, biochemical, DiFMUP fluorescence, 2 µM. recombinant LYP; 0 = plate median, 100 = signal doubled. AID 697, 2007. activation, % at 2 µM. 96,000 compounds, 0.11% hits. Tyrosine-protein phosphatase non-receptor type 22 (Homo sapiens), Q9Y2R2;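 active = activation at 2 µM above a set limit, the mean plus 5 SD, cut at about 37% in these data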
EphB4 ephrin blk: EphB4-ephrin-B2 interaction antagonists, primary screen, biochemical, TNYL-RAW peptide probe, fluorescence polarization; Ephrin type-B receptor 4 (Homo sapiens), P54760; EphB4 LBD / TNYL-RAW-Alexa532 peptide; inhibition, % at 7 µM; 97,000 compounds, 0.15% hits; AID 720, 2007;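 active = inhibition above the screen-wide mean inhibition plus 3 SD, cut at about 15% in these data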
Rev-RRE block: HIV-1 Rev-RRE binding inhibitors, primary screen, biochemical, FRET, protein-RNA interaction | P05866 | Rev peptide-RRE RNA binding | inhibition, % at 8 µM | 97,000 compounds, 0.79% hits;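 active = inhibition above the screen-wide mean plus 3 SD, cut at about 35% in these data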
Target sequence (P05866 whole entry, looked up): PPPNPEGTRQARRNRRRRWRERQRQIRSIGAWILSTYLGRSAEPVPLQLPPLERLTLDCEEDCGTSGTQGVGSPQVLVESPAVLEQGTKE
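System: Cy5-labelled duplex RRE RNA binding fluorescein-labelled HIV Rev peptide; Signal: fluorescein-to-Cy5 FRET, 480 nm excitation; Also added: labelled Rev peptide; Compound: one concentration, 8 µM nominal; Buffer or medium: HEPES pH 7.5 salt buffer with EDTA; Read-out: % inhibition of FRET ratio versus controls; Schedule: 5 min preincubation and 15 min binding, 25 °C.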
Hits are given with their value; 0 = inactive; [ ] = remark or other dose. Compounds with a hit are over-represented: about 1.3% of the library has one in this group of screens.

SMILES | LYP inh 2 | LYP act | EphB4 ephrin blk | Rev-RRE block
N#CC1=C(N)C(C#N)(C#N)[C@H](c2ccncc2)[C@H]2CC3(CC=C12)OCCO3 | 0 | 0 | 0 | 0
O=[N+]([O-])c1cccc(/C=C/c2nc(C=Nc3ccc4ccccc4c3)c(O)o2)c1 | 0 | 0 | 0 | 49
O=[N+]([O-])c1cc(/C=N\Nc2nccs2)ccc1O | 40 | 0 | 0 | 0
CCC(CC)c1nc(NCCC(=O)O)c2ccccc2n1 | 0 | 0 | 0 | 0
CCOC(=O)C1=C(C)OC(N)=C(C#N)C1c1cc(OC)c2c(c1)OCO2 (configuration not stated) | 0 | 0 | 0 | 0
O=c1oc2cc(Cl)ccc2n1CSc1nc2ccccc2s1 | 0 | 0 | 0 | 0
CCOCCCNc1nc2c(C)cccn2c(=O)c1/C=C1\SC(=S)N(CC(C)C)C1=O | 0 | 0 | 0 | 44
CC(C)OCCCn1c(=NC(=O)c2ccncc2)c(C#N)cc2c(=O)n3ccccc3nc21 | 0 | 0 | 0 | 0
Cc1oc2c(c1C(=O)NC(Cc1c[nH]c3ccccc13)C(=O)O)CCCC2 (configuration not stated) | 0 | 0 | 0 | 0
OCCCc1nc2n(n1)C(c1cccs1)C=C(c1ccccc1)N2 (configuration not stated) | 0 | 0 | 0 | 137[fluorescence artefact?]
CC1(C)CC(=O)C=C(NNC(=O)c2ccccc2O)C1 | 0 | 0 | 0 | 36
O=C(Nc1ccc(/C=C/c2nc3ccccc3o2)cc1)c1cccc(C(F)(F)F)c1 | 0 | 0 | 0 | 0
CN1CCc2c(sc3c2C(=O)NC(c2ccccn2)N3)C1 (configuration not stated) | 0 | 0 | 0 | 43
CCCCn1nc(-c2ccccc2)c2nc3ccccc3nc21 | 0 | 0 | 0 | 97[fluorescence artefact?]
COc1ccc(NC(=O)CSc2ccc3c4c(cccc24)C(=O)c2ccccc2-3)cc1 | 26 | 0 | 0 | 125[fluorescence artefact?]
CCN1CCc2c(sc(N)c2C#N)C1 | 0 | 0 | 0 | 69
Cc1ccc2nc(/C(C#N)=C\c3cc(C)n(-c4cccc([N+](=O)[O-])c4)c3C)[nH]c2c1 | 0 | 0 | 0 | 0
Cn1nc(-c2ccccc2)c2nc3ccccc3nc21 | 0 | 0 | 0 | 92[fluorescence artefact?]
O=C(Nc1ccccc1C(=O)N1CCOCC1)c1ccncc1 | 0 | 0 | 15 | 0
Cc1cc(C)nc(N2CCC(C(=O)NCc3ccccc3)CC2)n1 | 0 | 0 | 0 | 0
Cc1ccc(-n2c(SCc3cn4ccsc4n3)nc3ccccc3c2=O)cc1 | 0 | 0 | 0 | 0
O=C(NC1CCCc2ccccc21)c1cncc(Br)c1 (configuration not stated) | 0 | 0 | 0 | 0
O=C(Nc1ccc(Cc2ccc(NC(=O)C3CC3)c(O)c2)cc1O)C1CC1 | 0 | 0 | 0 | 0
CN(c1ccc(Cl)cc1)c1cc(=O)n(C)c2ccccc12 | 0 | 0 | 120[fluorescence artefact?] | 0
O=C1S/C(=C\c2ccc(N3CCOCC3)o2)C(=O)N1Cc1c(F)cccc1Cl | 0 | 0 | 0 | 121[fluorescence artefact?]
SMILES | LYP inh 2 | LYP act | EphB4 ephrin blk | Rev-RRE block
COc1ccccc1CN=Cc1[nH]c2ccc(Br)c(Cl)c2c1O | 0 | 0 | 0 | 87[fluorescence artefact?]
COc1ccc(/C=C2\SC(c3ccc(C)cc3)=NC2=O)cc1OC | 0 | 0 | 0 | 113[fluorescence artefact?]
CC(=O)c1cccc(NC(=O)C(OC(=O)/C=C/c2ccc3c(c2)OCO3)c2ccccc2)c1 (configuration not stated) | 0 | 0 | 0 | 0
O=C(C1=C(O)C(=O)N(c2ncccn2)C1c1cccc(Cl)c1)c1ccco1 (configuration not stated) | 0 | 0 | 0 | 36
COc1ccc(NC(=O)CSc2nnc(-c3ccccc3C)n2N)cc1 | 0 | 0 | 0 | 0
N#Cc1cccc(NC(=O)CSc2ccc3c4c(cccc24)C(=O)c2ccccc2-3)c1 | 0 | 0 | 0 | 115[fluorescence artefact?]
Cc1ccc(C2NC(=O)c3c(sc4c3CCN(C)C4)N2)s1 (configuration not stated) | 0 | 0 | 0 | 75
COc1cccc(CN=CC2=C(O)CC(C)(C)CC2=O)c1OC | 0 | 0 | 0 | 0
Oc1c(Cl)cc(Cl)cc1C=Nc1ccc2c(c1)OCCO2 | 0 | 0 | 0 | 46
Cc1ccc2nc3sc(C(=O)Nc4ccc(N5CCOCC5)cc4)c(N)c3cc2c1 | 0 | 0 | 0 | 0

Screens (PubChem BioAssay)
